Results on twelve compounds are retold here after ChEMBL document CHEMBL3108692, “Potent Targeting of the STAT3 Protein in Brain Cancer Stem Cells: A Promising Route for Treating Glioblastoma” (ACS Med Chem Lett, 2013).

Calls of active or inactive are those of the source. No cut-off for these calls is given here.

The target of series [1] is T1, Signal transducer and activator of transcription 3 (Homo sapiens, UniProt P40763). The series is described as follows: Competitive binding affinity to STAT3 SH2 domain (unknown origin) assessed as inhibition of interaction with FAMpYLPQTV after 15 to 30 mins by fluorescent polarization assay.
The species entered for series [2] is Homo sapiens. Nature of the series: Inhibition of AKT in human 147EF cells after 6 hrs by Western blotting analysis. It is filed as cell-based. In general terms: A western blot detects proteins with antibodies after separation by electrophoresis.
The target in series [3] is Mitogen-activated protein kinase 3 (Homo sapiens) (UniProt P27361). The series is described as follows: Inhibition of ERK1 (unknown origin) at 5 uM after 120 mins.
Series [4] can be described thus: Cytotoxicity against human 30M cells assessed as cell viability after 3 days by Alamar Blue assay. The following applies: 72 h. On the technique in general: Alamar Blue is a resazurin reagent that responds to reducing activity.
The target of series [5] is Tyrosine-protein kinase JAK2 (Homo sapiens) (UniProt O60674). Nature of the series: Inhibition of JAK2 (unknown origin) at 5 uM after 120 mins relative to control.
Series [6] is described as follows: Cytotoxicity against human 84EF cells assessed as cell viability after 3 days by Alamar Blue assay. The following applies: 72 h.
The species entered for series [7] is Homo sapiens. The series is described as follows: Inhibition of MAPK in human 147EF cells after 6 hrs by Western blotting analysis. Format: cell-based.
Series [8] deals with RAC-alpha serine/threonine-protein kinase (Homo sapiens) (UniProt P31749). Nature of the series: Inhibition of AKT1 (unknown origin) at 5 uM after 120 mins.
A short description of series [9]: Cytotoxicity against HF2003 cells assessed as cell viability at 5 uM after 3 days by Alamar Blue assay. The following applies: human, 72 h. Format: cell-based. The method, boiled down:
(§1)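 Normal human fetal astrocytes (healthy, non-tumor cells) were exposed to compounds at concentrations up to 5 μM, with viability as the cytotoxicity read-out.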

Another series in a line: cells. As to conditions: Homo sapiens, 72 h.
The target in series [10] is Proto-oncogene tyrosine-protein kinase Src (Homo sapiens) (UniProt P12931). The series is described as follows: Inhibition of Src in human 147EF cells after 6 hrs by Western blotting analysis. It is filed as cell-based.
The nature of series [11]: Cytotoxicity against HF2006 cells assessed as cell viability at 5 uM after 3 days by Alamar Blue assay. Format: cell-based. The following applies: human, 72 h. In a few lines:
as §1

Series [12] can be described thus: Cytotoxicity against human 67EF cells assessed as cell viability after 3 days by Alamar Blue assay. As to conditions: 72 h.
The target in series [13] is Epidermal growth factor receptor (Homo sapiens) (UniProt P00533). Nature of the series: Inhibition of EGFR in human 147EF cells after 6 hrs by Western blotting analysis. It is filed as cell-based.
In series [14] the target is Tyrosine-protein kinase JAK1 (Homo sapiens) (UniProt P23458). Nature of the series: Inhibition of JAK1 (unknown origin) at 5 uM after 120 mins.
A short description of series [15]: Cytotoxicity against human 73EF cells assessed as cell viability after 3 days by Alamar Blue assay. As to conditions: 72 h.
Series [16] deals with Proto-oncogene tyrosine-protein kinase Src (Homo sapiens) (UniProt P12931). Nature of the series: Inhibition of c-Src (unknown origin) at 5 uM after 120 mins relative to control.
Series [17] can be described thus: Cytotoxicity against human 25EF cells assessed as cell viability after 3 days by Alamar Blue assay. As to conditions: 72 h.
The target of series [18] is Tyrosine-protein kinase JAK2 (Homo sapiens) (UniProt O60674). The series is described as follows: Inhibition of JAK2 in human 147EF cells after 6 hrs by Western blotting analysis. Format: cell-based.
Series [19] is filed under the species Homo sapiens. The series is described as follows: Inhibition of AKT phosphorylation in human 147EF cells at 0.1 to 1 uM after 3 hrs by Western blotting analysis. Format: cell-based.
For series [20], the species on record is Homo sapiens. Nature of the series: Induction of apoptosis in human 147EF cells assessed as PARP cleavage at 0.1 to 1 uM after 3 hrs by Western blotting analysis. It is filed as functional, cell-based.
Series [21] addresses T1, Signal transducer and activator of transcription 3. The series is described as follows: Inhibition of STAT3 phosphorylation at Y705 in human 147EF cells at 0.1 to 1 uM after 3 hrs by Western blotting analysis. It is filed as cell-based.
Series [22] is described as follows: Cytotoxicity against human 30M cells assessed as cell viability after 8 days by Alamar Blue assay. It is filed as functional, cell-based. As to conditions: 192 h.
A short description of series [23]: Cytotoxicity against human 73M cells assessed as cell viability after 8 days by Alamar Blue assay. Format: functional, cell-based. As to conditions: 192 h.

A word on the inhibition: it is the change of the read-out against control, counted positive when it falls. For orientation: IC50 means the concentration that gives 50% inhibition. One may read the Ki as a measure of affinity in units of concentration, obtained from inhibition or displacement.

Tyrosine-protein kinase JAK2 (Homo sapiens), sequence (O60674 whole entry): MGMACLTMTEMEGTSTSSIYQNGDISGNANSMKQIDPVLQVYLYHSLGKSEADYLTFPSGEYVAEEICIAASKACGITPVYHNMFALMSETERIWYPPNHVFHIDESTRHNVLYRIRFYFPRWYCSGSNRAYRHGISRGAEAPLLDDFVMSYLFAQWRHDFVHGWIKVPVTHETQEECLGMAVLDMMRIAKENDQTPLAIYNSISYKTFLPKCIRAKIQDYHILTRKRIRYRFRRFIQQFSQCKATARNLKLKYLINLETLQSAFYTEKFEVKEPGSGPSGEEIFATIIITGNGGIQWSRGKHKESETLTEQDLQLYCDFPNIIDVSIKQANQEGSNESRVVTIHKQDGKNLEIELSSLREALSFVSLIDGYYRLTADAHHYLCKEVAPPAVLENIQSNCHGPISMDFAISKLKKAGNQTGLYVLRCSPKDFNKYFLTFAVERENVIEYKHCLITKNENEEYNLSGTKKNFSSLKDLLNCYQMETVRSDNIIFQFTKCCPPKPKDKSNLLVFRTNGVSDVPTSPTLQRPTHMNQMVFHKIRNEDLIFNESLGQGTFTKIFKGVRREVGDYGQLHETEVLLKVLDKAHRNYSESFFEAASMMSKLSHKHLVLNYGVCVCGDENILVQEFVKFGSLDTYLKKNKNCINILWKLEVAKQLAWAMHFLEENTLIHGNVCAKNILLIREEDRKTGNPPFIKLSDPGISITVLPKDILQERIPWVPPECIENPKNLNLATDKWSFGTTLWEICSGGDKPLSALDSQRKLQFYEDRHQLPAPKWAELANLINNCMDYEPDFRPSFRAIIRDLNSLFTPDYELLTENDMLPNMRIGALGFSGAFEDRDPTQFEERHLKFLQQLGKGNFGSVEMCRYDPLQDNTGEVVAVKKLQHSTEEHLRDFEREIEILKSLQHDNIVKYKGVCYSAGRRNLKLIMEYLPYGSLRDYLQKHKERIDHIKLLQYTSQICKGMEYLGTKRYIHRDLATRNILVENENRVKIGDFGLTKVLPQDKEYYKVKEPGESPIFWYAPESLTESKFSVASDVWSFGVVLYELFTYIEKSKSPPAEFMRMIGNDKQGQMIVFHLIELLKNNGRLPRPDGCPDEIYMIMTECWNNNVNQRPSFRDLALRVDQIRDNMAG
Proto-oncogene tyrosine-protein kinase Src (Homo sapiens), sequence (P12931 2-536 limits assumed): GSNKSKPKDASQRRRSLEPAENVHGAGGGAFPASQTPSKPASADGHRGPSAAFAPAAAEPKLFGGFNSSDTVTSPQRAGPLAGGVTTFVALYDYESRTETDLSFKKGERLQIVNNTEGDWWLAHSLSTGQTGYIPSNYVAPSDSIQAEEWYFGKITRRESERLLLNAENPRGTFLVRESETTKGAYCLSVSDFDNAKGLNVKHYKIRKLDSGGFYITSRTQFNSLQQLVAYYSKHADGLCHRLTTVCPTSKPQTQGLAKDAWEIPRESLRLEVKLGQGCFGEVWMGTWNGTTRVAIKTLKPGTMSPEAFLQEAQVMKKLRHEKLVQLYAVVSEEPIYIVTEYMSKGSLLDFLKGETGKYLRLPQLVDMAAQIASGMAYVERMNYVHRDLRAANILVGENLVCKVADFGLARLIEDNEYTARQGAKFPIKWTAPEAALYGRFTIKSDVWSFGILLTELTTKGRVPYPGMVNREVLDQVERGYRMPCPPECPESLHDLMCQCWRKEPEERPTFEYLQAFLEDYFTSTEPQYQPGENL
T1 sequence (P40763 whole entry, the tested form may be a part): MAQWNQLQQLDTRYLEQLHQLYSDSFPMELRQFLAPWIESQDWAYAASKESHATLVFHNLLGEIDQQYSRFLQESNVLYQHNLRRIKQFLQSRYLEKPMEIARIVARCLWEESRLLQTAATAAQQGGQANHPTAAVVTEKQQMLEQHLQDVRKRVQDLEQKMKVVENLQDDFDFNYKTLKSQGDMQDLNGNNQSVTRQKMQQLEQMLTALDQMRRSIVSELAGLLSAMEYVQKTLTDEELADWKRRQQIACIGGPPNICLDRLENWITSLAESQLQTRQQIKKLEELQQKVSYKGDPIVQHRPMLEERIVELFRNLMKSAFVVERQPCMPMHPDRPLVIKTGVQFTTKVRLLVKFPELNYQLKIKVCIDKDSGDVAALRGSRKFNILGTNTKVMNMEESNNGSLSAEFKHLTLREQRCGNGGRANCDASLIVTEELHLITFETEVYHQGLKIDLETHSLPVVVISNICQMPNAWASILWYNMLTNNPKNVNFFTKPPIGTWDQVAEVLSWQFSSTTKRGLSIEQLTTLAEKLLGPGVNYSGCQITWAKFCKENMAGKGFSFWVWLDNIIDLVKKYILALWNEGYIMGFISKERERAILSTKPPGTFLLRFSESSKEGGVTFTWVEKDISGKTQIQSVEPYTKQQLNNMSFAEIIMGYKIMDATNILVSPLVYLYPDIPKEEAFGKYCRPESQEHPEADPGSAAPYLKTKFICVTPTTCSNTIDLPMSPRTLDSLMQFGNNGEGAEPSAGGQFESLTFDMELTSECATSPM
Tyrosine-protein kinase JAK1 (Homo sapiens), sequence (P23458 whole entry): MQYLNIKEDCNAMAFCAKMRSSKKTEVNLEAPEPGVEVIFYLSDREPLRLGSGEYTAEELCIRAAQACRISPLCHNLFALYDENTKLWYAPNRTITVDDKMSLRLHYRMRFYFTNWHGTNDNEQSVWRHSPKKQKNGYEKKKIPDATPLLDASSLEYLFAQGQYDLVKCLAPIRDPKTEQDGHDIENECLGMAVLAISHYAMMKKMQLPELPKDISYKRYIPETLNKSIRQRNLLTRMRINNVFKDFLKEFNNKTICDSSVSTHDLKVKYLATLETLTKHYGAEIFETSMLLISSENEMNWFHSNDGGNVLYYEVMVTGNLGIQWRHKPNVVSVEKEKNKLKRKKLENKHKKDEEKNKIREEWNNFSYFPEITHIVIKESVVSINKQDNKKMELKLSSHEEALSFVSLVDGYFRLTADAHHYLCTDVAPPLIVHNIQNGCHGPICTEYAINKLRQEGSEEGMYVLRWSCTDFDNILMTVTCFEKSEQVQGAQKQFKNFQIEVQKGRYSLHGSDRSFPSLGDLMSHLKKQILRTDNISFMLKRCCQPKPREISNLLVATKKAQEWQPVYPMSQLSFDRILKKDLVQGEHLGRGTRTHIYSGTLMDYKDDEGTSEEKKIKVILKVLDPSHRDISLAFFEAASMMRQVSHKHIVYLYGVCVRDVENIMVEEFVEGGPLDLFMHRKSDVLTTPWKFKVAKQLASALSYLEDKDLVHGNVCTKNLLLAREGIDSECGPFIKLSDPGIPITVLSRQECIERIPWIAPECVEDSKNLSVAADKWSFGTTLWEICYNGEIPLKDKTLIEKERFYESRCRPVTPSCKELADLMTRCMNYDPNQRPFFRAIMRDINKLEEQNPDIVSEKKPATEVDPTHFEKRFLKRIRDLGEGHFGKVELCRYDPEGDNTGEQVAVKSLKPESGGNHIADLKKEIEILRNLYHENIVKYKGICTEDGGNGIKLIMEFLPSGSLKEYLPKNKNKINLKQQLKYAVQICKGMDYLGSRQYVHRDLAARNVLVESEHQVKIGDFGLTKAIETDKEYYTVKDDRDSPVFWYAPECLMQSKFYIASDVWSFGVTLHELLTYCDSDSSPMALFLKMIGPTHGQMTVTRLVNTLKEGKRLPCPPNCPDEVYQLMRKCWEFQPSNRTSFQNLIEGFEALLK
Mitogen-activated protein kinase 3 (Homo sapiens), sequence (P27361 whole entry): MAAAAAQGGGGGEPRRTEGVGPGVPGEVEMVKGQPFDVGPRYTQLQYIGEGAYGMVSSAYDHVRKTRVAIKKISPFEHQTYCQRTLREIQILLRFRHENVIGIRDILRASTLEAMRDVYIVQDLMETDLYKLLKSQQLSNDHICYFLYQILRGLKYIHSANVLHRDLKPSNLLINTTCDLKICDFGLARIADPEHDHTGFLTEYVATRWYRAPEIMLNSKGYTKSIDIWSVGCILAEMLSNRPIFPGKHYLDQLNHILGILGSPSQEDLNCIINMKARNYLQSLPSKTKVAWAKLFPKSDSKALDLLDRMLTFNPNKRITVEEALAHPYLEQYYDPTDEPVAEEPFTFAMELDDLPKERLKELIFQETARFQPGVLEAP
RAC-alpha serine/threonine-protein kinase (Homo sapiens), sequence (P31749 whole entry): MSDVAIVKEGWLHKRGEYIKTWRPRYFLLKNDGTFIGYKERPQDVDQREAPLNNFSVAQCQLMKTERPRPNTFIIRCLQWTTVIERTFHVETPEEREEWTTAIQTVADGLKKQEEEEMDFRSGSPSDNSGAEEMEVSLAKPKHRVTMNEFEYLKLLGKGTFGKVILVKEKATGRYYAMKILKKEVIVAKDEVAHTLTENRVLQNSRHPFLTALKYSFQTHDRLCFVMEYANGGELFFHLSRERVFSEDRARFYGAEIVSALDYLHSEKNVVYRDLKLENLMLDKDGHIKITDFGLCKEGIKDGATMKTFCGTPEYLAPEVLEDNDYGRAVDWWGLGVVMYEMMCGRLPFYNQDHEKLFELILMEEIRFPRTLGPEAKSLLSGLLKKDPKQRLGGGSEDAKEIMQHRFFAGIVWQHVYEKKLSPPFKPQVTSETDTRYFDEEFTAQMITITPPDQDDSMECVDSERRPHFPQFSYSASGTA

With `CN(CC(=O)N(Cc1ccc(C2CCCCC2)cc1)c1ccccc1)S(=O)(=O)c1c(F)c(F)c(F)c(F)c1F`, in [1], the inhibition entry was “inactive”.

On to `CCOC(=O)C(=O)Nc1ccc(N(Cc2ccc(C3CCCCC3)cc2)C(=O)CN(C)S(=O)(=O)c2c(F)c(F)c(F)c(F)c2F)cc1`, for which, in series [1], the inhibition result was “inactive”.

`CN(CC(=O)N(Cc1ccc(C2CCCCC2)cc1)c1ccc(C(=O)OCOC(=O)C(C)(C)C)cc1)S(=O)(=O)c1c(F)c(F)c(F)c(F)c1F`: the inhibition result in series [1] is “inactive”.

With `CC(=O)Oc1cc(N(Cc2ccc(C3CCCCC3)cc2)C(=O)CN(C)S(=O)(=O)c2c(F)c(F)c(F)c(F)c2F)ccc1C(=O)O`, the inhibition entry (in the series filed under Homo sapiens [2]; in series [3]; in the series listed under Homo sapiens [7]; in [8]; in series [10]; in series [1]) was “inactive” each time. For the same compound, the inhibition result in series [13], in series [14] and in series [18] was “inactive” each time. The IC50 was found to be 0.1 µM in series [4]; 0.332 µM in series [6]; 0.273 µM in “cells”; 0.435 µM in series [12]; 1.07 µM in series [15]; 1.15 µM in series [17]. For the same compound, the inhibition in series [5] and in series [16] was 50% each time. Moreover, the Activity result in series [9] and in [11] was “Non-toxic” in each case.

For the compound `COC(=O)c1ccc(N(Cc2ccc(C3CCCCC3)cc2)C(=O)CN(C)S(=O)(=O)c2c(F)c(F)c(F)c(F)c2F)cc1`, the inhibition entry in series [1] was “inactive”.

Take `CCOP(=O)(Cc1ccc(N(Cc2ccc(C3CCCCC3)cc2)C(=O)CN(C)S(=O)(=O)c2c(F)c(F)c(F)c(F)c2F)cc1)OCC`: the inhibition entry in [1] was “inactive”.

Regarding `CN(CC(=O)N(Cc1ccc(C2CCCCC2)cc1)c1ccc(C(=O)O)c(F)c1)S(=O)(=O)c1c(F)c(F)c(F)c(F)c1F`, the IC50 worked out at 0.1 µM in [4]; 0.203 µM in series [6]; 0.09 µM in “cells”; 0.214 µM in [12]; 0.438 µM in [15]; 0.592 µM in [17]. Further, in series [1], the Ki was found to be 10 µM.

On to `CCOC(=O)c1ccc(N(Cc2ccc(C3CCCCC3)cc2)C(=O)CN(C)S(=O)(=O)c2c(F)c(F)c(F)c(F)c2F)cc1`, for which, in series [1], the inhibition result is “inactive”.

Regarding `CN(CC(=O)N(Cc1ccc(C2CCCCC2)cc1)c1ccc(C(=O)O)c(O)c1)S(=O)(=O)c1c(F)c(F)c(F)c(F)c1F`, the inhibition result (in the series filed under Homo sapiens [19]; in [21]) was “Active” in each case. The IC50 in series [4] is 2 µM. In addition, in the series listed under Homo sapiens [20], the result was Active.

Take `C[C@H](NC(=O)/C(C#N)=C/c1cccc(Br)n1)c1ccccc1` [WP 1066]: the concentration for half-maximal inhibition (IC50) in series [22] came out at 1.8 µM; in series [23], 2.1 µM.

Regarding `CC(=O)OCOC(=O)c1ccc(N(Cc2ccc(C3CCCCC3)cc2)C(=O)CN(C)S(=O)(=O)c2c(F)c(F)c(F)c(F)c2F)cc1`, the inhibition entry in series [1] is “inactive”.

Take `CN(CC(=O)N(Cc1ccc(C2CCCCC2)cc1)c1ccc(C(=O)NO)cc1)S(=O)(=O)c1c(F)c(F)c(F)c(F)c1F`: the inhibition result (in the series filed under Homo sapiens [2]; in [3]; in the series listed under Homo sapiens [7]; in series [8]; in [10]; in series [13]) was “inactive” each time. Further, the inhibition result in series [14] and in [18] was “inactive” in each case. Moreover, the inhibition in series [5] and in [16] was 50% in each case. Also, the Activity entry in [9] and in series [11] was “Non-toxic” throughout.
